Screening results as filed in PubChem.
Compounds with a hit are over-represented: about 1.4% of the library has one in this group of screens.
m-calpain inh: inhibitors of pig calpain II, primary screen, biochemical, fluorogenic peptide substrate, 1536-well. purified calpain II, 30 min. 0.37% of 220,000 active. inhibition, % at 16 µM;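 active = inhibition above about 50%, limit read from the data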
Thrombin inh: human alpha-thrombin inhibitors, primary screen, counter-screen for coagulation protease inhibitor project, biochemical, 1536-well, fluorogenic AMC substrate; inhibition, % at 5 µM; Prothrombin (Homo sapiens), P00734; 0.26% of 220,000 active; AID 1046, 2008; Boc-VPR-AMC fluorogenic substrate cleavage;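 active = inhibition at or above 40%; inactive = inhibition below 40%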;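 also: 0% = enzyme with no compound and 100% = wells without enzyme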
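signal = AMC fluorescence, 355/460 nm | material = human alpha-thrombin enzyme | control set = enzyme without compound as high, wells lacking enzyme as low | times = reaction at room temperature | read-out basis = percent inhibition scaled between no-compound controls and no-enzyme blanks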
FXIIa inh: human FXIIa protease inhibitors, primary screen, biochemical, 1536-well; purified FXIIa, Boc-QGR-AMC fluorogenic substrate, 2 h; inhibition, % at 5 µM; 0.3% of 220,000 active; AID 800, 2007; in the data active = inhibition above about 40%;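 also: 0% = enzyme with no compound and 100% = blank without enzyme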
FXIa inh 1536: human FXIa protease inhibitors, primary screen, biochemical, 1536-well. inhibition, % at 5 µM. 0.14% of 220,000 active. purified FXIa, Boc-Glu-Ala-Arg-AMC fluorogenic substrate. Coagulation factor XI (Homo sapiens), P03951. AID 798, 2007;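 active = inhibition of at least 40%; inactive = inhibition below 40%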;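 also: fluorescence of freed AMC excited at 355 nm; 0% = enzyme without compound and 100% = no enzyme blank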
Target sequence (P03951 19-387 limits assumed): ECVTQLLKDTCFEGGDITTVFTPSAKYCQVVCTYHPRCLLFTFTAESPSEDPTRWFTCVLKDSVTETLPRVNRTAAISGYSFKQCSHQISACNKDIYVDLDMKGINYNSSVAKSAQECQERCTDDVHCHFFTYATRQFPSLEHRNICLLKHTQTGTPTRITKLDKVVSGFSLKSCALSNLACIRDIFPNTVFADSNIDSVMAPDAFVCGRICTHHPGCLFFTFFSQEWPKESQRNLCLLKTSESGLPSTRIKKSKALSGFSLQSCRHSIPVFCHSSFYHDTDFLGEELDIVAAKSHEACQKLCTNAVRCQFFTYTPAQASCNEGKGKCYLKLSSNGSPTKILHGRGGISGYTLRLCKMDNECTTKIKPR
Target sequence (P03951 388-625 limits assumed): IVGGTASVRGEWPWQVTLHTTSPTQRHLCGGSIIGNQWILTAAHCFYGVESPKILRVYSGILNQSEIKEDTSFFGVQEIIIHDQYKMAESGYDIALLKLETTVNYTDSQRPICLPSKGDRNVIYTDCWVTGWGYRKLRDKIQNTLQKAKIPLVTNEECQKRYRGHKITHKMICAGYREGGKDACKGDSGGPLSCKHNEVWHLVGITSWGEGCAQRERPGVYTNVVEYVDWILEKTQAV
hK5 inh: human KLK5 protease inhibitors, primary screen, biochemical, 1536-well; Kallikrein-5 (Homo sapiens), Q9Y337; recombinant hK5, fluorogenic AMC substrate cleavage; inhibition, % at 5 µM; 0.59% of 210,000 active; AID 873, 2007;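 active = inhibition of 40% or more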;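 also: 0% = enzyme controls without compound and 100% = no-enzyme blanks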
An asterisk follows results filed as active; · = not tested or not shown.

SMILES	m-calpain inh	Thrombin inh	FXIIa inh	FXIa inh 1536	hK5 inh
CCCCN(CC)CCCNC(=S)Nc1ccc2nc3n(c(=O)c2c1)CCCCC3	64.8*	-1.6	12.5	5.5	-8.9
O=C(N[C@@H](Cc1ccccc1)C(=O)OCc1ccccc1)c1nc[nH]c1C(=O)N1CCN(c2ccccc2)CC1	51.4*	-1.8	3.4	-0.7	1.1
COc1ccc(Cl)cc1NC(=S)NNC(=O)C1(C)CC1(Cl)Cl (stereo unspecified)	15.3	2.4	48.6*	5.6	13.2
N#Cc1nnn(-c2ccc(Cl)cc2)c1N	-10.3	-6.0	0.2	-6.2	-2.6
CCOC(=O)c1cc2sccc2n1CC(=O)O	1.9	5.8	15.9	4.1	17.1
Cc1ccc(Cl)cc1NS(=O)(=O)c1c(C)[nH]c(=O)[nH]c1=O	13.6	103.9*	-0.2	-2.8	30.1
Cc1ccc(/C=N/NC(=O)Cn2nnc(N)n2)o1	-2.8	-0.4	5.5	7.9	9.3
O=[N+]([O-])c1nn(-c2ccc(Cl)cc2)n(O)c1=NCc1cccnc1	12.3	-9.6	4.0	3.7	-3.9
Cc1ccc(NC(=O)/C(=C\c2ccc([N+](=O)[O-])cc2)NC(=O)c2ccccc2)cc1	16.3	3.6	14.7	5.6	-4.9
CC(=O)Nc1ccccc1C(=O)C(=O)Nc1ccc(C(=O)NCC2CCCO2)cc1 (stereo unspecified)	10.7	1.4	20.8	9.4	-2.6
Cc1ccc(NC(=O)c2cc(N3C(=O)C4CCCCC4C3=O)ccc2N2CCOCC2)cc1 (stereo unspecified)	67.8*	-5.8	6.4	-2.9	2.5
O=C(Nc1nc(-c2ccncc2)cs1)c1ccc(F)cc1	-0.2	-9.2	6.5	-5.5	-2.0
COc1ccc(CCN2C(=O)CC(NNc3ccc([N+](=O)[O-])cc3)C2=O)cc1OC (stereo unspecified)	19.8	-8.2	7.3	2.3	7.6
CCN(CC)c1ccc(C(=O)NNC(=O)CCl)cc1	69.4*	-0.6	8.2	2.4	13.7
O=S(=O)(c1ccc(-c2ccon2)s1)N1CCN(CCN2CCOCC2)CC1	1.0	10.6	16.9	3.9	14.7
CC(C)COc1ccc(CSCCNC(=S)Nc2ccccc2)cc1	65.5*	36.3	-3.3	-17.8	-20.9
O=C(NCc1ccc(F)cc1)c1cc2ccccn2n1	-9.7	-5.7	10.2	1.1	-10.3
CC12CCC(C(=O)NCCCN3CCOCC3)(C(Br)C1=O)C2(C)C (stereo unspecified)	-17.9	-7.0	3.6	-4.7	-0.9
Cc1ccccc1Cn1cnc2c(NS(C)(=O)=O)c(C)c(C)cc21	-8.3	2.5	40.9*	0.9	-0.8
CCNC(=O)C1CC(=O)N(CC)C(=Nc2cc(Cl)c(O)c(Cl)c2)S1 (stereo unspecified)	2.5	0.2	10.5	-1.5	13.1
O=C(NCc1ccco1)c1c2c(nc3ccccc13)CCC2	-66.3	1.1	47.6*	25.8	13.8
CC1CCC2(CC1)NC(=O)N(Cc1cccc(C(F)(F)F)c1)C2=O (stereo unspecified)	4.9	-14.2	10.3	-7.1	0.8
CCn1c(NCc2ccc3c(c2)OCO3)nc2ccccc21	13.3	21.0	10.5	3.1	53.2*
CCc1cccc(C)c1NC(=O)CSc1nnc(-c2cc3cc(Br)ccc3o2)n1CC	55.4*	26.9	4.7	2.1	-28.7
COCCNC(=O)c1nn(-c2cc(OC)cc(OC)c2)c(=O)c2ccccc12	11.4	7.8	18.1	15.2	66.3*
SMILES	m-calpain inh	Thrombin inh	FXIIa inh	FXIa inh 1536	hK5 inh
CCOc1ccc(NS(=O)(=O)c2ccc(NC(=S)NC(=O)C(C)C)cc2)cc1	35.1	7.2	15.0	1.0	52.0*
O=[N+]([O-])c1nn(-c2cccc(Cl)c2)n(O)c1=NCc1cccnc1	22.2	17.4	17.4	12.3	75.0*
O=C1C=C(NCc2ccc(Cl)cc2)CCC1	32.5	14.2	22.9	5.5	49.7*
CCC(=O)NC(=S)Nc1cccc(NC(=O)c2ccccc2)c1	25.8	40.4*	34.6	35.2	21.5
Cc1ccc(NC(=S)NC(=O)c2ccccc2)cc1NC(=S)NC(=O)c1ccccc1	28.2	-13.3	-0.9	-2.8	-14.2
COc1cccc(C(=O)N2c3ccccc3Sc3ccccc32)c1	52.3*	-4.9	4.4	-6.7	-4.8
COc1cccc(C2=CC(c3ccccc3)n3nnnc3N2)c1 (stereo unspecified)	62.6*	0.5	15.1	2.3	-9.0
CC(C)CCNS(=O)(=O)c1ccc(-c2ccc(S(=O)(=O)NCCC(C)C)cc2)cc1	-5.6	-11.6	4.6	4.6	-35.3
COc1ccc(-c2cc(C(=O)NCc3cn(C)nc3C)c3ccccc3n2)cc1OC	52.3*	-0.6	14.2	8.3	-8.5
CC(C)C(=O)NC(=S)Nc1ccc(S(=O)(=O)Nc2ccccc2)cc1	38.4	22.8	-0.8	3.5	43.1*
CC(=O)NC(NC(=S)N1CCCCCC1)C(Cl)(Cl)Cl (stereo unspecified)	8.3	0.5	4.7	-2.5	·
NS(=O)(=O)c1ccc(CNC(=S)Nc2ccc(F)c(Cl)c2)cc1	1.2	-3.3	2.0	0.1	·
O=C(Nc1cnn(Cc2ccc(F)cc2)c1)c1cc2nc(-c3ccco3)cc(C(F)(F)F)n2n1	90.8*	-9.6	-3.9	-9.9	-16.6
C=CCNC(=O)CN(c1ccc(F)cc1)S(=O)(=O)c1ccc(OC)cc1	30.8	-2.1	54.5*	12.0	3.7
COc1ccc(C(=O)N(C)c2c(C)n(C)n(-c3ccccc3)c2=O)cc1OC	69.9*	15.2	16.4	9.1	7.2
COC(=O)c1c(NC(=O)c2ccc(Br)s2)sc2c1CCC2	-82.8	10.4	55.2*	26.7	1.6
Cc1ccc(S(=O)(=O)N2CCN(CC(=O)N/N=C\c3cccnc3)CC2)cc1	34.4	10.6	6.3	10.8	41.3*
O=C(Nc1ccc(N2CCOCC2)cc1N1CCOCC1)c1ccc([N+](=O)[O-])cc1	-2.3	1.7	13.1	12.7	-21.8
Nn1c(SCC(=O)Nc2ccc3c(c2)OCO3)nnc1-c1ccncc1	-10.9	0.4	-3.9	-2.4	2.8
Cc1ccc(-c2cn3cccc(C)c3n2)cc1	-43.9	-7.9	4.6	-4.3	-4.1
O=C(OCC(=O)c1ccc(Cl)s1)c1ccc2ccccc2n1	5.0	32.6	42.7*	13.7	22.4
C=CCn1cn[nH]c1=S	-22.6	-8.0	6.0	-4.0	-4.9
CC1(C)CC(=O)C=C(NNC(=O)c2cccnc2)C1	14.7	20.9	28.9	19.5	64.7*
COc1cc(C2SCC(=O)N2c2c(C)n(C)n(-c3ccccc3)c2=O)ccc1O (stereo unspecified)	4.1	28.2	19.3	42.9*	23.2
